Several values for one entry are separate records, joined by “and”; a condition that tells them apart may be missing. Identical values can stand only once.
Tested on: Fibroblast
Experiment: Multiplex assay against human fibroblast
Assay type: toxicity, cell-based
Summary of the method: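 Live cells were stained at seeding with Hoechst33342, BioTracker Green Microtubule Cytoskeleton Dye, MitoTracker Red and Annexin V Alexa Fluor 680. Following compound addition, they were imaged on a CQ1 microscope at 37°C and 5% CO2 and gated by CellPathfinder machine learning into Hoechst high-intensity objects or normal cells, with normal cells split into healthy, pyknosed or fragmented nuclei and pyknosed cells into mitotic or apoptotic. Tubulin, mitochondrial-mass and membrane-permeability phenotypes are per cents of healthy-nucleus cells.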

[1] = 12 h, 1 µM, compound concentration 1 uM, replicate 1
[2] = 12 h, 1 µM, compound concentration 1 uM, replicate 2
[3] = 12 h, 10 µM, compound concentration 10 uM, replicate 1
[4] = 12 h, 10 µM, compound concentration 10 uM, replicate 2
[5] = 24 h, 1 µM, compound concentration 1 uM, replicate 1
[6] = 24 h, 1 µM, compound concentration 1 uM, replicate 2
[7] = 24 h, 10 µM, compound concentration 10 uM, replicate 1
[8] = 24 h, 10 µM, compound concentration 10 uM, replicate 2
[9] = 48 h, 10 µM, compound concentration 10 uM, replicate 1
[10] = 48 h, 10 µM, compound concentration 10 uM, replicate 2
[11] = 48 h, 1 µM, compound concentration 1 uM, replicate 1
[12] = 48 h, 1 µM, compound concentration 1 uM, replicate 2

## COc1cc(N2CCC(N(C)C)CC2)ccc1Nc1ncc(Cl)c(Nc2ccccc2P(C)(C)=O)n1
[1]
  Population Apoptotic (%): 64%
  Population Fragmented Nuclei (%): 26%
  Population Healthy Nuclei (%): 56%
  Population Hoechst High Intensity Objects (%): 14%
  Population Membrane Permeable-Phenotype (%): 8%
  Population Mitochondria Different-Phenotype (%): 6%
  Population Mitotic Cells (%): 35%
  Population Normal (%): 85%
  Population Pyknosed Nuclei (%): 16%
  Population Tubulin-Different-Phenotype (%): 6%
  Total Cell Count: 202
[2]
  Population Apoptotic (%): 42%
  Population Fragmented Nuclei (%): 52%
  Population Healthy Nuclei (%): 31%
  Population Hoechst High Intensity Objects (%): 24%
  Population Membrane Permeable-Phenotype (%): 14%
  Population Mitochondria Different-Phenotype (%): 7%
  Population Mitotic Cells (%): 57%
  Population Normal (%): 75%
  Population Pyknosed Nuclei (%): 15%
  Population Tubulin-Different-Phenotype (%): 21%
  Total Cell Count: 58
[3]
  Population Apoptotic (%): 73% and 69%
  Population Fragmented Nuclei (%): 27% and 24%
  Population Healthy Nuclei (%): 45% and 57%
  Population Hoechst High Intensity Objects (%): 13%
  Population Mitochondria Different-Phenotype (%): 7% and 6%
  Population Mitotic Cells (%): 26% and 30%
  Population Normal (%): 86%
  Population Pyknosed Nuclei (%): 27% and 17%
  Total Cell Count: 98 and 215
[4]
  Population Apoptotic (%): 37% and 88%
  Population Fragmented Nuclei (%): 45% and 26%
  Population Healthy Nuclei (%): 32%
  Population Hoechst High Intensity Objects (%): 39% and 16%
  Population Membrane Permeable-Phenotype (%): 8% and 15%
  Population Normal (%): 60% and 83%
  Population Pyknosed Nuclei (%): 21% and 40%
  Population Tubulin-Different-Phenotype (%): 41% and 90%
  Total Cell Count: 61 and 73
[5]
  Population Apoptotic (%): 96%
  Population Fragmented Nuclei (%): 18%
  Population Healthy Nuclei (%): 65%
  Population Hoechst High Intensity Objects (%): 14%
  Population Membrane Permeable-Phenotype (%): 6%
  Population Mitotic Cells (%): 3%
  Population Normal (%): 85%
  Population Pyknosed Nuclei (%): 16%
  Population Tubulin-Different-Phenotype (%): 4%
  Total Cell Count: 204
[6]
  Population Apoptotic (%): 57%
  Population Fragmented Nuclei (%): 43%
  Population Healthy Nuclei (%): 38%
  Population Hoechst High Intensity Objects (%): 32%
  Population Membrane Permeable-Phenotype (%): 0%
  Population Mitochondria Different-Phenotype (%): 6%
  Population Mitotic Cells (%): 42%
  Population Normal (%): 67%
  Population Pyknosed Nuclei (%): 17%
  Population Tubulin-Different-Phenotype (%): 13%
  Total Cell Count: 58
[7]
  Population Apoptotic (%): 68% and 88%
  Population Fragmented Nuclei (%): 29% and 31%
  Population Healthy Nuclei (%): 50% and 54%
  Population Hoechst High Intensity Objects (%): 13%
  Population Mitochondria Different-Phenotype (%): 14% and 9%
  Population Mitotic Cells (%): 31% and 11%
  Population Normal (%): 86%
  Population Pyknosed Nuclei (%): 19% and 14%
  Total Cell Count: 94 and 210
[8]
  Population Apoptotic (%): 66% and 92%
  Population Fragmented Nuclei (%): 47% and 26%
  Population Healthy Nuclei (%): 35% and 15%
  Population Hoechst High Intensity Objects (%): 39% and 38%
  Population Normal (%): 60% and 61%
  Population Tubulin-Different-Phenotype (%): 41% and 100%
  Total Cell Count: 56 and 75
[9]
  Population Apoptotic (%): 87%
  Population Fragmented Nuclei (%): 47%
  Population Healthy Nuclei (%): 41%
  Population Hoechst High Intensity Objects (%): 22%
  Population Membrane Permeable-Phenotype (%): 20%
  Population Mitochondria Different-Phenotype (%): 23%
  Population Mitotic Cells (%): 12%
  Population Normal (%): 77%
  Population Pyknosed Nuclei (%): 10%
  Population Tubulin-Different-Phenotype (%): 70%
  Total Cell Count: 94
[10]
  Population Apoptotic (%): 66%
  Population Fragmented Nuclei (%): 34%
  Population Healthy Nuclei (%): 61%
  Population Hoechst High Intensity Objects (%): 16%
  Population Membrane Permeable-Phenotype (%): 22%
  Population Mitochondria Different-Phenotype (%): 9%
  Population Mitotic Cells (%): 33%
  Population Normal (%): 83%
  Population Pyknosed Nuclei (%): 4%
  Population Tubulin-Different-Phenotype (%): 56%
  Total Cell Count: 86

## COc1ccc(NS(=O)(=O)c2sc3ccc(Cl)cc3c2C)cc1N1CCNCC1.Cl
[1]
  Population Apoptotic (%): 50%
  Population Fragmented Nuclei (%): 25%
  Population Healthy Nuclei (%): 38%
  Population Hoechst High Intensity Objects (%): 10%
  Population Membrane Permeable-Phenotype (%): 30%
  Population Mitochondria Different-Phenotype (%): 4%
  Population Mitotic Cells (%): 50%
  Population Normal (%): 89%
  Population Pyknosed Nuclei (%): 35%
  Population Tubulin-Different-Phenotype (%): 30%
  Total Cell Count: 125
[2]
  Population Apoptotic (%): 28%
  Population Fragmented Nuclei (%): 13%
  Population Healthy Nuclei (%): 69%
  Population Hoechst High Intensity Objects (%): 12%
  Population Membrane Permeable-Phenotype (%): 0%
  Population Mitochondria Different-Phenotype (%): 26%
  Population Mitotic Cells (%): 71%
  Population Normal (%): 87%
  Population Pyknosed Nuclei (%): 16%
  Population Tubulin-Different-Phenotype (%): 10%
  Total Cell Count: 69
[3]
  Population Apoptotic (%): 75%
  Population Fragmented Nuclei (%): 33%
  Population Healthy Nuclei (%): 47%
  Population Hoechst High Intensity Objects (%): 22%
  Population Membrane Permeable-Phenotype (%): 1%
  Population Mitochondria Different-Phenotype (%): 40%
  Population Mitotic Cells (%): 24%
  Population Normal (%): 77%
  Population Pyknosed Nuclei (%): 19%
  Population Tubulin-Different-Phenotype (%): 88%
  Total Cell Count: 217
[4]
  Population Apoptotic (%): 61%
  Population Fragmented Nuclei (%): 14%
  Population Healthy Nuclei (%): 56%
  Population Hoechst High Intensity Objects (%): 4%
  Population Membrane Permeable-Phenotype (%): 25%
  Population Mitochondria Different-Phenotype (%): 100%
  Population Mitotic Cells (%): 38%
  Population Normal (%): 95%
  Population Pyknosed Nuclei (%): 29%
  Population Tubulin-Different-Phenotype (%): 94%
  Total Cell Count: 49
[5]
  Population Apoptotic (%): 40%
  Population Fragmented Nuclei (%): 26%
  Population Healthy Nuclei (%): 52%
  Population Hoechst High Intensity Objects (%): 11%
  Population Membrane Permeable-Phenotype (%): 25%
  Population Mitochondria Different-Phenotype (%): 3%
  Population Mitotic Cells (%): 60%
  Population Normal (%): 88%
  Population Pyknosed Nuclei (%): 20%
  Population Tubulin-Different-Phenotype (%): 42%
  Total Cell Count: 136
[6]
  Population Apoptotic (%): 33%
  Population Fragmented Nuclei (%): 10%
  Population Healthy Nuclei (%): 77%
  Population Hoechst High Intensity Objects (%): 3%
  Population Membrane Permeable-Phenotype (%): 5%
  Population Mitochondria Different-Phenotype (%): 13%
  Population Mitotic Cells (%): 66%
  Population Normal (%): 96%
  Population Pyknosed Nuclei (%): 12%
  Population Tubulin-Different-Phenotype (%): 5%
  Total Cell Count: 67
[7]
  Population Apoptotic (%): 72%
  Population Fragmented Nuclei (%): 23%
  Population Healthy Nuclei (%): 51%
  Population Hoechst High Intensity Objects (%): 25%
  Population Membrane Permeable-Phenotype (%): 9%
  Population Mitochondria Different-Phenotype (%): 50%
  Population Mitotic Cells (%): 27%
  Population Normal (%): 74%
  Population Pyknosed Nuclei (%): 25%
  Population Tubulin-Different-Phenotype (%): 80%
  Total Cell Count: 226
[8]
  Population Apoptotic (%): 68%
  Population Fragmented Nuclei (%): 16%
  Population Healthy Nuclei (%): 47%
  Population Hoechst High Intensity Objects (%): 2%
  Population Membrane Permeable-Phenotype (%): 55%
  Population Mitochondria Different-Phenotype (%): 97%
  Population Mitotic Cells (%): 32%
  Population Normal (%): 97%
  Population Pyknosed Nuclei (%): 35%
  Population Tubulin-Different-Phenotype (%): 91%
  Total Cell Count: 51
[11]
  Population Apoptotic (%): 66%
  Population Fragmented Nuclei (%): 38%
  Population Healthy Nuclei (%): 47%
  Population Hoechst High Intensity Objects (%): 20%
  Population Membrane Permeable-Phenotype (%): 17%
  Population Mitochondria Different-Phenotype (%): 0%
  Population Mitotic Cells (%): 33%
  Population Normal (%): 79%
  Population Pyknosed Nuclei (%): 14%
  Population Tubulin-Different-Phenotype (%): 21%
  Total Cell Count: 134
[12]
  Population Apoptotic (%): 100%
  Population Fragmented Nuclei (%): 53%
  Population Healthy Nuclei (%): 45%
  Population Hoechst High Intensity Objects (%): 25%
  Population Membrane Permeable-Phenotype (%): 9%
  Population Mitochondria Different-Phenotype (%): 1%
  Population Mitotic Cells (%): 0%
  Population Normal (%): 74%
  Population Pyknosed Nuclei (%): 1%
  Population Tubulin-Different-Phenotype (%): 49%
  Total Cell Count: 219
[9]
  Population Apoptotic (%): 86%
  Population Fragmented Nuclei (%): 33%
  Population Healthy Nuclei (%): 44%
  Population Hoechst High Intensity Objects (%): 42%
  Population Membrane Permeable-Phenotype (%): 10%
  Population Mitochondria Different-Phenotype (%): 46%
  Population Mitotic Cells (%): 13%
  Population Normal (%): 57%
  Population Pyknosed Nuclei (%): 21%
  Population Tubulin-Different-Phenotype (%): 73%
  Total Cell Count: 191
[10]
  Population Apoptotic (%): 93%
  Population Fragmented Nuclei (%): 34%
  Population Healthy Nuclei (%): 26%
  Population Hoechst High Intensity Objects (%): 24%
  Population Membrane Permeable-Phenotype (%): 22%
  Population Mitochondria Different-Phenotype (%): 54%
  Population Mitotic Cells (%): 6%
  Population Normal (%): 75%
  Population Pyknosed Nuclei (%): 39%
  Population Tubulin-Different-Phenotype (%): 72%
  Total Cell Count: 111
